Results published in ChEMBL document CHEMBL3259743, “Highly-selective 4-(1,2,3-triazole)-based P450c17a 17,20-lyase inhibitors” (Bioorg Med Chem Lett, 2014).
pIC50: −log10 of the molar value.

How the values were obtained:
[1] = molecular target: T1, Steroid 17-alpha-hydroxylase/17,20 lyase (Homo sapiens, UniProt P05093); assay: Inhibition of human recombinant CYP17 lyase activity using 17alpha-hydroxypregnenolone as substrate by HPLC/MS/MS method
T1 sequence (P05093 whole entry): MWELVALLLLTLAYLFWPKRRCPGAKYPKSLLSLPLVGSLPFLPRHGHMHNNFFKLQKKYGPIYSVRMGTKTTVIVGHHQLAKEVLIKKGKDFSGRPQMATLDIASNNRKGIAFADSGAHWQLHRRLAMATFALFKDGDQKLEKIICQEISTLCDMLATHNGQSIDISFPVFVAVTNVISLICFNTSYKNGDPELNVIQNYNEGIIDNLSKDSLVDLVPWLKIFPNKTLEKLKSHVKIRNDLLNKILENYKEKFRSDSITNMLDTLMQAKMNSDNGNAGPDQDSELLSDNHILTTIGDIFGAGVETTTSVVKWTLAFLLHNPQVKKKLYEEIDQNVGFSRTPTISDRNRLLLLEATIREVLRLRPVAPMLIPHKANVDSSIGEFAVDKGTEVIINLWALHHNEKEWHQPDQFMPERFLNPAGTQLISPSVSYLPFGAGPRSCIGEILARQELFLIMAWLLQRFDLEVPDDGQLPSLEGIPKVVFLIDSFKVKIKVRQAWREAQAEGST
How it was run: (§1)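 Recombinant human CYP17 expressed in a yeast microsome system, run with an NADPH-regenerating system. Hydroxylase and lyase products analysed by HPLC/MS/MS. IC50 from a 4-parameter logistic fit of the dose-response data.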

[2] = molecular target: T1, Steroid 17-alpha-hydroxylase/17,20 lyase; assay: Inhibition of human recombinant CYP17 hydroxylase activity by HPLC/MS/MS method; how it was run: as §1
[3] = Metabolic stability in human liver microsomes assessed as compound remaining after 60 mins; type: ADME; settings: read-out: Stability
How it was run: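 Incubation in human liver microsomes for 60 min. Read-out is the percentage of parent compound remaining.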

[4] = molecular target: T2, Steroid 17-alpha-hydroxylase/17,20 lyase (Rattus norvegicus, UniProt P11715); assay: Inhibition of rat testicular microsome CYP17 lyase activity using 17alpha-hydroxypregnenolone as substrate by HPLC/MS/MS method
T2 sequence (P11715 whole entry): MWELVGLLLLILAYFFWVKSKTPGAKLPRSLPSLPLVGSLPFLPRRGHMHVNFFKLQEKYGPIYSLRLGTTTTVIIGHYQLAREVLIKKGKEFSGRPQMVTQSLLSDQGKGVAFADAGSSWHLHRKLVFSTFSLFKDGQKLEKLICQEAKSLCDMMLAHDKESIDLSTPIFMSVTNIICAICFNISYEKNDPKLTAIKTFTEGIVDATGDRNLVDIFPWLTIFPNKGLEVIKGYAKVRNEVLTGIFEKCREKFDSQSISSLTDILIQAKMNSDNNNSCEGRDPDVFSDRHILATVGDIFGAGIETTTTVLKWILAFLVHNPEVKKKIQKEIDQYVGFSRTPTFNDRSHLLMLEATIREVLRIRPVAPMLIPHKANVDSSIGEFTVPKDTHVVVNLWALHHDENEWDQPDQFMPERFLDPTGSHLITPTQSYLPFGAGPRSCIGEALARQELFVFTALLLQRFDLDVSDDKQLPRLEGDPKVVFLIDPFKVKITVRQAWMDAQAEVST
How it was run: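 Rat testicular microsome preparation with an NADPH-regenerating system. Product analysed by HPLC/MS/MS. IC50 taken from a 4-parameter logistic fit of the dose-response data.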

Cytochrome P450 3A4 = Cytochrome P450 3A4 (Homo sapiens, UniProt P08684); assay: Inhibition of human hepatocyte microsome CYP3A4 using testosterone as substrate by HPLC/MS/MS method; type: ADME
How it was run: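 Pooled human hepatocyte microsome preparation with an NADPH-regenerating system. Product analysed by HPLC/MS/MS. IC50 from a 4-parameter logistic fit of the dose-response data.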

[5] = tested on: CYP3A4 versus CYP17 lyase; assay: Selectivity ratio of IC50 for human hepatocyte microsome CYP3A4 to IC50 for rat testicular microsome CYP17 lyase activity
[6] = molecular target: T1, Steroid 17-alpha-hydroxylase/17,20 lyase; assay: Selectivity ratio of IC50 for human recombinant CYP17 hydroxylase activity to IC50 for human recombinant CYP17 lyase activity
How it was run: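 Lyase selectivity expressed as human hydroxylase IC50 divided by human lyase IC50. Both values come from recombinant human CYP17 in a yeast microsome system, with products analysed by HPLC/MS/MS and 4-parameter logistic fitting.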

[7] = tested on: CYP3A4 versus CYP17 lyase; assay: Selectivity ratio of IC50 for human hepatocyte microsome CYP3A4 to IC50 for human recombinant CYP17 lyase activity; type: ADME, cell-based; settings: read-out: Ratio IC50
How it was run: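 Ratio of human CYP3A4 IC50 (pooled human hepatocyte microsomes) to human CYP17 lyase IC50 (recombinant enzyme, yeast microsomes). Both IC50 values from HPLC/MS/MS product analysis with a 4-parameter logistic fit.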

Hamster [8] = assay: Inhibition of CYP17 in gonadally-intact hamster assessed as testosterone level in serum at 50 mg/kg, po after 2 hrs by LC/MS/MS analysis (reference value: 1.98 +/- 0.057 ng/mL); type: functional, Cricetinae
Hamster [9] = assay: Inhibition of CYP17 in gonadally-intact hamster assessed as progesterone level in serum at 50 mg/kg, po after 2 hrs by LC/MS/MS analysis (reference value: 1.02 +/- 0.05 ng/mL); type: functional, Cricetinae
[10] = molecular target: T2, Steroid 17-alpha-hydroxylase/17,20 lyase; assay: Inhibition of rat testicular microsome CYP17 hydroxylase activity by HPLC/MS/MS method
How it was run: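 Rat testicular microsomal preparation as the enzyme source, with an NADPH-regenerating system. Reaction product was analysed by HPLC/MS/MS. IC50 was derived from a 4-parameter logistic fit of the dose-response data.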

Chain of Cytochrome P450 3A4 (P08684 whole entry): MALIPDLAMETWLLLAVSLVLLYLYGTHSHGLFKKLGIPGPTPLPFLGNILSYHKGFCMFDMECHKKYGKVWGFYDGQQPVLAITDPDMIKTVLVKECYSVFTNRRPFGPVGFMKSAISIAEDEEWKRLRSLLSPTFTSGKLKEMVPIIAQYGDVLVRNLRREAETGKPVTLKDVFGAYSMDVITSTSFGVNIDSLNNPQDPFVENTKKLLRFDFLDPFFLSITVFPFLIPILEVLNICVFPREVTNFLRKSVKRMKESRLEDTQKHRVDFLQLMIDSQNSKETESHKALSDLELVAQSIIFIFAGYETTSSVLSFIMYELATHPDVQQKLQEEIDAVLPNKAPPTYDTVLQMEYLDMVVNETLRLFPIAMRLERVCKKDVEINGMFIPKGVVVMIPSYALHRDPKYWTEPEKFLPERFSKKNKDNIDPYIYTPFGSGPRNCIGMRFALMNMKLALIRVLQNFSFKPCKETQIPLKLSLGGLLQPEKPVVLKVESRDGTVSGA

Row | pIC50 [1] | pIC50 [2] | pIC50 [4] | pIC50 (Cytochrome P450 3A4) | Structure (SMILES) | Ratio IC50 [6] | selectivity ratio [7] | also measured
1 | 6.77 | 6.16 |  |  | CC(C)C(O)(c1ccc2cc(OC(F)F)c(OC(F)F)cc2c1)c1c[nH]nn1 (racemic) |  |  | remaining at 1 h [3]: 54%
2 |  |  | 7.07 | 5.19 | COc1cc2ccc(C(O)(c3cnco3)C(C)C)cc2cc1OC (racemic) |  |  | 
3 |  |  |  | 4.74 | COc1cc2ccc(C(O)(c3ccncn3)C(C)C)cc2cc1OC (racemic) |  |  | 
4 |  |  | 6.37 | 4.57 | COc1cc2ccc(C(O)(c3cn[nH]c3)C(C)C)cc2cc1OC (racemic) |  |  | 
5 |  |  | 7.22 | 5.35 | COc1cc2ccc(C(O)(c3ccncc3)C(C)C)cc2cc1OC (racemic) |  |  | 
6 | 7.30 | 6.66 | 7.54 | 5.80 | COc1cc2ccc(C(O)(c3c[nH]cn3)C(C)C)cc2cc1OC (racemic) | 4.4 | 32 | pIC50 [10]: 6.85; Activity (Hamster [8]): 0.3 ng/mL; Activity (Hamster [9]): 3.9 ng/mL
7 |  |  |  | 6.11 | COc1cc2ccc(C(O)(c3cncs3)C(C)C)cc2cc1OC (racemic) |  |  | 
8 |  |  | 5.15 | 4.00 | COc1cc2ccc(C(O)(c3nc[nH]n3)C(C)C)cc2cc1OC (racemic) |  |  | 
9 |  |  | 5.38 | 5.03 | COc1cc2ccc(C(O)(c3cccnc3)C(C)C)cc2cc1OC (racemic) |  |  | 
10 |  |  | 5.80 | 5.74 | COc1cc2ccc(C(O)(c3cc[nH]n3)C(C)C)cc2cc1OC (racemic) |  |  | 

The remaining lines, values behind:

Row | Structure (SMILES) | pIC50 [1] | pIC50 [2] | pIC50 [4] | pIC50 (Cytochrome P450 3A4) | Ratio IC50 [6] | selectivity ratio [7] | also measured
11 | COc1cc2ccc(C(O)(c3c[nH]nn3)C(C)C)cc2cc1OC (racemic) | 6.74 | 5.64 |  | 4.24 | 13 | 320 | selectivity ratio [5]: 317; remaining at 1 h [3]: 29%
12 | CC(C)[C@](O)(c1ccc2cc(OC(F)F)c(OC(F)F)cc2c1)c1c[nH]nn1 [SEVITERONEL] |  |  |  |  |  |  | Activity (Hamster [8]): 0.37 ng/mL; Activity (Hamster [9]): 1.2 ng/mL
13 | CC(C)C(O)(c1ccc2cc(-c3cnco3)ccc2c1)c1c[nH]nn1 (racemic) | 6.03 | 4.89 |  | 3.99 | 14 | 110 | 
14 | CC(C)C(O)(c1ccc2cc(OCC(F)(F)F)ccc2c1)c1c[nH]nn1 (racemic) | 6.24 | 6.00 |  | ≤ 3.71 | 1.8 | ≥ 340 | 
15 | CC(=O)O[C@H]1CC[C@@]2(C)C(=CC[C@@H]3[C@@H]2CC[C@]2(C)C(c4cccnc4)=CC[C@@H]32)C1 [ABIRATERONE ACETATE] |  |  |  |  |  |  | Activity (Hamster [8]): 0.3 ng/mL; Activity (Hamster [9]): 2.1 ng/mL
16 | CC(C)C(O)(c1ccc2cc(OCC(F)(F)F)c(OCC(F)(F)F)cc2c1)c1c[nH]nn1 (racemic) | 6.51 | 5.43 |  | 4.60 | 12 | 80 | 
17 | CC(C)C(O)(c1ccc2cc(OC(F)F)ccc2c1)c1c[nH]nn1 (racemic) | 6.48 | 7.13 |  | 4.85 | 0.22 | 42 | 
18 | CC(C)C(O)(c1ccc2cc(-c3cccs3)ccc2c1)c1c[nH]nn1 (racemic) | < 5.40 | 4.89 |  | 4.09 | < 3 | < 20 | 
